# Measured values: ChEMBL document CHEMBL3091288, “Fluorine Scanning by Nonselective Fluorination: Enhancing Raf/MEK Inhibition while Keeping Physicochemical Properties” (ACS Med Chem Lett, 2013)
# Columns and labels:
# Mus musculus = test: Toxicity in BALB nu/nu mouse xenografted with human HCT116 cells assessed as body weight change at 0.3 mg/kg to 30 mg/kg, po qd for 11 days measured twice per week; type: organism-based, HCT-116; conditions: in vivo, 264 h
# HCT-116 [1] = test: Antitumor activity against human HCT116 cells xenografted in BALB-nu/nu mouse assessed as tumor growth inhibition at 30 mg/kg, po qd for 11 days measured twice per week relative to control; type: functional; conditions: HCT-116, 264 h, read-out: TGI
# Summary of the method: (§1)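 HCT116 cells implanted subcutaneously in right flank of BALB-nu/nu mice; tumours allowed to establish before dosing. Sodium salt given orally once daily for 11 days (day 0 to day 10). Tumour size measured twice weekly; mean SD, n = 4.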
# [2] = Oral bioavailability in cynomolgus monkey at 5 mg/kg by LC-MS/MS analysis; type: ADME, organism-based, Macaca fascicularis; conditions: in vivo
# Summary of the method: (§2)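 Sodium salt dosed intravenously and orally in mouse (10/20 mg/kg), rat (5.0/10 mg/kg) and monkey (2.5/5.0 mg/kg iv/po), vehicle 5% DMSO/5% Cremophor EL/15% PEG400/15% HPCD/60% water. AUC_inf from oral dosing, t1/2 from iv dosing, clearance and oral bioavailability from paired iv/po data.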
# HCT-116 [3] = test: Antitumor activity against human HCT116 cells xenografted in BALB-nu/nu mouse administered orally qd for 11 days; type: functional; conditions: HCT-116, po, 264 h; summary of the method: as §1
# [4] = Oral bioavailability in rat at 10 mg/kg by LC-MS/MS analysis; type: ADME, organism-based; conditions: in vivo; summary of the method: as §2
# [5] = Oral bioavailability in BALB-nu/nu mouse at 20 mg/kg by LC-MS/MS analysis; type: ADME, organism-based; conditions: in vivo; summary of the method: as §2
# [6] = Clearance in rat at 5 mg/kg, iv and 10 mg/kg, po by LC-MS/MS analysis; type: ADME, organism-based; conditions: in vivo; summary of the method: as §2
# [7] = Clearance in cynomolgus monkey at 2.5 mg/kg, iv and 5 mg/kg, po by LC-MS/MS analysis; type: ADME, organism-based, Macaca fascicularis; conditions: in vivo; summary of the method: as §2
# [8] = Clearance in BALB-nu/nu mouse at 10 mg/kg, iv and 20 mg/kg, po by LC-MS/MS analysis; type: ADME, organism-based; conditions: in vivo; summary of the method: as §2
# [9] = Half life in rat at 5 mg/kg, iv by LC-MS/MS analysis; type: ADME, organism-based; set-up: dose 5 mg/kg, route intravenous; conditions: in vivo; summary of the method: as §2
# [10] = Half life in BALB-nu/nu mouse at 10 mg/kg, iv by LC-MS/MS analysis; type: ADME, organism-based; set-up: dose 10 mg/kg, route intravenous; conditions: in vivo; summary of the method: as §2
# [11] = AUC (infinity) in cynomolgus monkey at 5 mg/kg, po by LC-MS/MS analysis; type: ADME, organism-based, Macaca fascicularis; set-up: dose 5 mg/kg, route oral, time infinity; conditions: plasma; summary of the method: as §2
# [12] = AUC (infinity) in rat at 10 mg/kg, po by LC-MS/MS analysis; type: ADME, organism-based; set-up: time infinity, dose 10 mg/kg, route oral; conditions: plasma; summary of the method: as §2
# [13] = AUC (infinity) in BALB-nu/nu mouse at 20 mg/kg, po by LC-MS/MS analysis; type: ADME, organism-based; set-up: time infinity, dose 20 mg/kg, route oral; conditions: plasma; summary of the method: as §2
# [14] = Half life in cynomolgus monkey at 2.5 mg/kg, iv by LC-MS/MS analysis; conditions: in vivo
# [15] = AUC (0 to 24 hrs) in BALB-nu/nu mouse at 100 mg/kg, po by LC-MS/MS analysis; type: ADME, organism-based; set-up: time < 24 hr, dose 100 mg/kg, route oral; conditions: plasma
# Summary of the method: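 Mice received a single oral dose of 100 mg/kg, formulated as a solution in 5% DMSO, 5% Cremophor EL, 15% PEG400, 15% HPCD and 60% water. Plasma exposure was evaluated over 24 h.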
# [16] = AUC (0 to 24 hrs) in BALB-nu/nu mouse at 50 mg/kg, po by LC-MS/MS analysis; type: ADME, organism-based; set-up: time < 24 hr, dose 50 mg/kg, route oral; conditions: plasma
# [17] = Permeability of the compound at pH 6.5 by PAMPA; type: ADME; conditions: read-out: permeability
# Liver microsome = test: Clearance in human liver microsomes at 5 uM by LC-MS/MS analysis; type: ADME
# [18] = Solubility of the compound in fasted state simulated intestinal fluid measured after overnight incubation by UV-HPLC analysis; type: ADME
# [19] = target: RAF proto-oncogene serine/threonine-protein kinase (Homo sapiens, UniProt P04049); test: Inhibition of C-Raf (unknown origin) assessed as phosphorylation of MEK1 after 45 mins by TR-FRET assay
# Sequence of RAF proto-oncogene serine/threonine-protein kinase (P04049 whole entry): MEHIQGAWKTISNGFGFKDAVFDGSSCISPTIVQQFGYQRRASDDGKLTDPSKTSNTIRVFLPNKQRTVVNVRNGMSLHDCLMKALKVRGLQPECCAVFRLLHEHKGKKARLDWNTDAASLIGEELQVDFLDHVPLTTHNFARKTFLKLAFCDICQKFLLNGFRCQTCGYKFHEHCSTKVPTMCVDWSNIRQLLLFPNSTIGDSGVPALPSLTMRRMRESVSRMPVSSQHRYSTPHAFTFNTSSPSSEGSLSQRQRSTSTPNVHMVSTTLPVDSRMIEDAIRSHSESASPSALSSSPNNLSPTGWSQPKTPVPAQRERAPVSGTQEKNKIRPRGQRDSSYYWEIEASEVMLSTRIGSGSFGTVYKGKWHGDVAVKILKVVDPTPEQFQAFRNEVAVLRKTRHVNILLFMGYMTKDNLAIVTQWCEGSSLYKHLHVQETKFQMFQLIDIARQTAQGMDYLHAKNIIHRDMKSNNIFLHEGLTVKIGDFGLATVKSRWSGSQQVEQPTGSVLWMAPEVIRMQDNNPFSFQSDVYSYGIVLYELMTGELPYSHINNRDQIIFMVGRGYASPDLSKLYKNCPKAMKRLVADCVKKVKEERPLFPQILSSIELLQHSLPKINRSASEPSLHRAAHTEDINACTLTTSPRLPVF
# [20] = target: Dual specificity mitogen-activated protein kinase kinase 1 (Homo sapiens, UniProt Q02750); test: Inhibition of MEK1 (unknown origin) assessed as phosphorylation of Erk2 preincubated for 30 mins followed by FAM-Erktide addition measured after 60 mins by IMAP fluorescence polarization assay
# Sequence of Dual specificity mitogen-activated protein kinase kinase 1 (Q02750 whole entry): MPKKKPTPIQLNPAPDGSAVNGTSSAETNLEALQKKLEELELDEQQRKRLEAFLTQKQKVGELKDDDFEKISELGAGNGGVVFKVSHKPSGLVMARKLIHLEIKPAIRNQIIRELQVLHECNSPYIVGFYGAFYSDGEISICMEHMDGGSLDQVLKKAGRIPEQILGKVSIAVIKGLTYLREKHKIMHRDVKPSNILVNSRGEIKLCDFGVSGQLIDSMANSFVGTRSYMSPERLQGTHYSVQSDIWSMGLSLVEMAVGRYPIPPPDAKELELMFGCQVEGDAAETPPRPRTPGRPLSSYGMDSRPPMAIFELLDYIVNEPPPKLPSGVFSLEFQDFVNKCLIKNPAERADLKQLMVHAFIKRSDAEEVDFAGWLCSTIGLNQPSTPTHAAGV
# HCT-116 [21] = test: Antiproliferative activity against human HCT116 cells assessed as cell viability after 96 hrs by cell counting kit-8 assay; type: functional, cell-based; conditions: HCT-116, 96 h
# [22] = Oral bioavailability in mouse; type: ADME, organism-based; conditions: in vivo
# Summary of the method: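 Mice received the sodium salt at 10 mg/kg iv and 20 mg/kg po, in a vehicle of 5% DMSO/5% Cremophor EL/15% PEG400/15% HPCD/60% water. Bioavailability was derived from the iv and po exposure.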
# hERG (KCNH2) = hERG (KCNH2) (Homo sapiens, UniProt Q12809); test: Inhibition of human ERG expressed in CHO cells at 10 uM by patch clamp assay relative to control; type: cell-based; conditions: CHO cells expressing human ERG
# Sequence of hERG (KCNH2) (Q12809 whole entry): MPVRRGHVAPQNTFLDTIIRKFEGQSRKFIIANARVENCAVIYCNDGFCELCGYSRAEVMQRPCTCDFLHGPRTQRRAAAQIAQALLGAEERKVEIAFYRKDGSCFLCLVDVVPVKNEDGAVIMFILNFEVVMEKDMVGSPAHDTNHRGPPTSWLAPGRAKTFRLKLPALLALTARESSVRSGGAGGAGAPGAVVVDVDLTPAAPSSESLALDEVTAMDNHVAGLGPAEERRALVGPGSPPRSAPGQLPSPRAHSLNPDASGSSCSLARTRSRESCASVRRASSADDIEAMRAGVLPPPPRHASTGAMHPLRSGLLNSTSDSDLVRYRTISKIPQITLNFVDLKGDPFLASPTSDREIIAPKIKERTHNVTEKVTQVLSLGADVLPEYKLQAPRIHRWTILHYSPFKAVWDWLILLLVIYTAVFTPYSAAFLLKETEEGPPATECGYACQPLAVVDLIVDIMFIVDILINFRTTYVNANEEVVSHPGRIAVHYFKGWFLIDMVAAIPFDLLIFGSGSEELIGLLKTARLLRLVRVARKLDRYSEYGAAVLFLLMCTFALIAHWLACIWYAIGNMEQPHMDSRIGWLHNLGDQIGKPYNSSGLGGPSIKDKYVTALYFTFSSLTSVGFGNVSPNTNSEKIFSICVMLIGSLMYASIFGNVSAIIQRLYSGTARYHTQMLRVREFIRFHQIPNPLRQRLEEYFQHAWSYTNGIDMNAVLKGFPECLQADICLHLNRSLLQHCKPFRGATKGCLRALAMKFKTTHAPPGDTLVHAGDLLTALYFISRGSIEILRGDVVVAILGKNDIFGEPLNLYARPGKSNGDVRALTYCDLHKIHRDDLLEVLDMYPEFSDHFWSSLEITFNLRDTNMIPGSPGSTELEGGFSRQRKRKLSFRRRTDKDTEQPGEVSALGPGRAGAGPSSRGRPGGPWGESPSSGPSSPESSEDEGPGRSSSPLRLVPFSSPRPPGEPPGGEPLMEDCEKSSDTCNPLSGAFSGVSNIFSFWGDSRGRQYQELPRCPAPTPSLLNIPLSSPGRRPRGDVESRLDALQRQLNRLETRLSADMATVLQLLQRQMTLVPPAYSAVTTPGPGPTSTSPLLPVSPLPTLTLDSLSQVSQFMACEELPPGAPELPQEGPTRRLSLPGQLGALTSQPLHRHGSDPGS
SMILES,AUC(0-t) at 24 h [15] [µM·h],Papp [17] [×10⁻⁶ cm/s],CLH (Liver microsome) [µL/min/mg],solubility [18] [µg/mL],IC50 [19] [nM],IC50 [20] [nM],IC50 (HCT-116 [21]) [nM],further results
CNS(=O)(=O)[N-]c1cccc(Cc2c(C)c3ccc(Oc4ncccn4)cc3oc2=O)c1F.[Na+],–,–,–,–,–,–,–,Activity (Mus musculus): Non-toxic; inhibition in vivo at 30 mg/kg (HCT-116 [1]): 119%; bioavailability [2]: 59%; ED50 (HCT-116 [3]): 1.4 mg/kg; bioavailability [4]: 84%; bioavailability [5]: 75%; clearance [6]: 6.6 mL/min/kg; clearance [7]: 0.9 mL/min/kg; clearance [8]: 6.8 mL/min/kg; half-life [9]: 1.3 h; half-life [10]: 4.8 h; AUC(0-inf) [11]: 108 µM·h; AUC(0-inf) [12]: 43 µM·h; AUC(0-inf) [13]: 75 µM·h; half-life [14]: 2.9 h
CNS(=O)(=O)[N-]c1cccc(Cc2c(C)c3ccc(Oc4nccs4)cc3oc2=O)c1F.[Na+],366,–,–,–,–,–,–,–
CNS(=O)(=O)[N-]c1cccc(Cc2c(C)c3ccc(Oc4nccs4)cc3oc2=O)c1.[Na+],190,–,–,–,–,–,–,–
CNS(=O)(=O)[N-]c1cccc(Cc2c(C)c3ccc(OC(=O)N(C)C)cc3oc2=O)c1F.[Na+],70,–,–,–,–,–,–,–
CNS(=O)(=O)[N-]c1cccc(Cc2c(C)c3ccc(OC(=O)N(C)C)cc3oc2=O)c1.[Na+],78,–,–,–,–,–,–,–
Cc1c(Cc2cccc([N-]S(N)(=O)=O)c2)c(=O)oc2cc(OC(=O)N(C)C)ccc12.[Na+],104,–,–,–,–,–,–,–
Cc1c(Cc2cccc([N-]S(N)(=O)=O)c2F)c(=O)oc2cc(OC(=O)N(C)C)ccc12.[Na+],–,–,–,–,–,–,–,AUC(0-t) at 24 h [16]: 40 µM·h
CNS(=O)(=O)Nc1cccc(Cc2c(C)c3ccc(Oc4nccs4)cc3oc2=O)c1F,–,3,9,15,63,26,11,–
CNS(=O)(=O)Nc1cccc(Cc2c(C)c3ccc(Oc4ncccn4)cc3oc2=O)c1C,–,–,–,< 4,3600,4200,330,–
CNS(=O)(=O)Nc1cccc(Cc2c(C)c3cc(I)c(OC(=O)N(C)C)cc3oc2=O)c1,16,–,33,8,25,5,8,–
CNS(=O)(=O)Nc1cccc(Cc2c(C)c3cc(C)c(OC(=O)N(C)C)cc3oc2=O)c1,18,–,17,11,78,29,22,–
C#Cc1cc2c(C)c(Cc3cccc(NS(=O)(=O)NC)c3)c(=O)oc2cc1OC(=O)N(C)C,–,–,–,21,70,100,140,–
CNS(=O)(=O)Nc1cccc(Cc2c(C)c3cc(C#N)c(OC(=O)N(C)C)cc3oc2=O)c1,39,–,15,40,55,85,24,–
Cc1c(Cc2cccc(NS(N)(=O)=O)c2)c(=O)oc2cc(OC(=O)N(C)C)ccc12,–,6,6,32,530,230,95,bioavailability [22]: 62%
Cc1c(Cc2cc(NS(N)(=O)=O)ccc2F)c(=O)oc2cc(OC(=O)N(C)C)ccc12,176,5,6,9,830,940,950,–
Cc1c(Cc2ccc(F)c(NS(N)(=O)=O)c2)c(=O)oc2cc(OC(=O)N(C)C)ccc12,–,6,6,37,1100,44,610,–
Cc1c(Cc2cccc(NS(N)(=O)=O)c2F)c(=O)oc2cc(OC(=O)N(C)C)ccc12,–,6,6,273,13,53,18,–
Cc1c(Cc2cccc(NS(N)(=O)=O)c2)c(=O)oc2cc(OC(=O)N(C)C)c(F)cc12,–,5,6,114,180,110,87,AUC(0-t) at 24 h [16]: 61 µM·h
Cc1c(Cc2cccc(NS(N)(=O)=O)c2)c(=O)oc2c(F)c(OC(=O)N(C)C)ccc12,–,–,–,–,120,240,140,–
CN(C)C(=O)Oc1ccc2c(CF)c(Cc3cccc(NS(N)(=O)=O)c3)c(=O)oc2c1,84,4,7,14,220,60,200,–
CNS(=O)(=O)Nc1cccc(Cc2c(C)c3ccc(OC(=O)N(C)C)cc3oc2=O)c1,–,6,20,32,300,110,24,–
CNS(=O)(=O)Nc1ccc(F)c(Cc2c(C)c3ccc(OC(=O)N(C)C)cc3oc2=O)c1,75,5,22,51,2400,2900,550,–
CNS(=O)(=O)Nc1cccc(Cc2c(C)c3ccc(OC(=O)N(C)C)cc3oc2=O)c1F,–,5,13,81,8,38,9,–
CNS(=O)(=O)Nc1cccc(Cc2c(C)c3cc(F)c(OC(=O)N(C)C)cc3oc2=O)c1,99,5,13,55,–,64,22,–
CNS(=O)(=O)Nc1cccc(Cc2c(CF)c3ccc(OC(=O)N(C)C)cc3oc2=O)c1,86,4,22,72,120,66,30,–
CNS(=O)(=O)Nc1cccc(Cc2c(C)c3ccc(Oc4ncccn4)cc3oc2=O)c1,223,6,20,29,> 10000,810,190,–
CNS(=O)(=O)Nc1cccc(Cc2c(C)c3ccc(Oc4ncccn4)cc3oc2=O)c1F,425,6,7,13,23,97,17,inhibition at 10 µM (hERG (KCNH2)): 25%
CNS(=O)(=O)Nc1cccc(Cc2c(C)c3ccc(Oc4nccs4)cc3oc2=O)c1,–,2,24,9,1500,59,160,–
